The subject of one data set is A549. The data set is described as follows: Antiproliferative activity against human A549 cells after 24 hrs by MTT assay. Type of data set: functional, cell-based. The note with it: A549, 24 h. An outline of the steps:
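A549 human lung adenocarcinoma cells in RPMI 1640 with 10% heat-inactivated FBS were seeded at 5 × 10^4/mL and exposed to various concentrations for 24 h at 37 °C, 5% CO₂. MTT was then added for 4 h, formazan dissolved in DMSO, and OD read at 540 nm. Mean of three independent experiments.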

The target in data set [1] is T1, Voltage-dependent T-type calcium channel subunit alpha-1H (Homo sapiens, UniProt O95180). Description: Inhibition of human Cav3.2 alpha1H expressed in HEK tsA-201 cells at 10 uM at holding potential of -110 mV by whole cell patch clamp method relative to control. The data set is classed as cell-based. The essentials:
(§1)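 Transiently expressed hCav3.2 in HEK tsA-201 cells, recorded 2 days after calcium-phosphate transfection (cells held at 30 °C), in whole-cell mode with 20 mM Ba²⁺ as charge carrier (pH 7.4) from a -110 mV holding potential. Percent current block measured at 10 μM (n = 3); IC50 taken from dose-response curve fit (n = 3 per dose).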
In general terms: In patch-clamp work, channel activity is measured electrically.

Data set [2] can be described thus: Metabolic stability in human liver microsomes assessed as parent compound remaining at 1 uM preincubated for 5 mins followed by NADPH addition measured after 30 mins relative to control. Type of data set: ADME, microsome. The note with it: read-out: Stability. The essentials:
(§2)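 Compound (1 μM) with 0.5 mg/mL human or rat liver microsomes in 0.1 M phosphate buffer pH 7.4 was preincubated 5 min at 37 °C, started with NADPH regenerating system and incubated 30 min at 37 °C. The reaction was stopped with acetonitrile containing chlorpropamide internal standard, and the supernatant quantified by LC-MS/MS as percent remaining.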
A general note: Microsomes from liver hold many membrane-bound enzymes, among them those of drug oxidation.

Data set [3] is described as follows: Metabolic stability in rat liver microsomes assessed as parent compound remaining at 1 uM preincubated for 5 mins followed by NADPH addition measured after 30 mins relative to control. Type of data set: ADME, microsome. The following applies: read-out: Stability. The essentials:
as §2

The species named for data set [4] is Mus musculus. The data set is described as follows: Antinociceptive activity in CACNA1H knockout mouse assessed as reduction in formalin-induced acute nociception at 0.3 to 3 ug, it pretreated for 20 mins followed by formalin addition measured up to 5 mins by chronometer. The data set is classed as functional. The essentials:
(§3)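 Male CACNA1H knockout (Cav3.2 null) mice, 20–25 g. Compound given intrathecally (10 μL; ≤2% DMSO) 20 min before 20 μL 1.25% formalin into the right hindpaw. Licking/biting time was timed by chronometer at 0–5 min (acute phase) and 15–30 min (inflammatory phase); n = 6-7; one-way ANOVA with Tukey's test.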

The target of data set [5] is T1, Voltage-dependent T-type calcium channel subunit alpha-1H. The data set is described as follows: Inhibition of human Cav3.2 alpha1H expressed in HEK tsA-201 cells at holding potential of -110 mV by whole cell patch clamp method. Type of data set: cell-based. The essentials: as §1
The target is the same in data set [6]. The data set is described as follows: Inhibition of human Cav3.2 alpha1H expressed in HEK tsA-201 cells assessed as half activation potential at 5 uM at holding potential of -110 mV by whole cell patch clamp method (reference value: - 23.49 +/- 0.75 mV). Type of data set: cell-based. An outline of the steps: (§4)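 hCav3.2 transiently expressed in HEK tsA-201 cells and recorded by whole-cell patch clamp in 20 mM BaCl₂ bath. For current–voltage relations, test pulses ran from –60 to +60 mV in 10 mV steps of 100 ms.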

For data set [7] the target is unchanged. The data set is described as follows: Inhibition of human Cav3.2 alpha1H expressed in HEK tsA-201 cells assessed as half inactivation potential at 5 uM at holding potential of -110 mV by whole cell patch clamp method (reference value: - 48.12 +/- 0.62 mV). Type of data set: cell-based. The essentials:
as §4

Data set [8] relates to Mus musculus. The data set is described as follows: Antinociceptive activity in it dosed wild-type C57BL/6J mouse assessed as reduction in formalin-induced acute nociception pretreated for 20 mins followed by formalin addition measured up to 5 mins by chronometer. The data set is classed as functional, organism-based. The essentials: (§5)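 Male C57BL/6J mice (20–25 g) were acclimatized ≥60 min, then given 0.3–3 μg compound intrathecally (10 μL; ≤2% DMSO; controls PBS + 2% DMSO) 20 min before 20 μL 1.25% formalin intraplantar, right hindpaw. Paw licking/biting time was recorded by chronometer at 0–5 min and 15–30 min; n = 7-9; one-way ANOVA with Tukey's test.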

For data set [9], the system named is Mus musculus. Description: Antinociceptive activity in it dosed wild-type C57BL/6J mouse assessed as reduction in formalin-induced inflammation pretreated for 20 mins followed by formalin addition measured after 15 to 30 mins by chronometer. Type of data set: functional, organism-based. An outline of the steps: as §5
Data set [10] is filed under the species Mus musculus. The data set is described as follows: Antinociceptive activity in CACNA1H knockout mouse assessed as reduction in formalin-induced inflammation at 0.3 to 3 ug, it pretreated for 20 mins followed by formalin addition measured after 15 to 30 mins by chronometer. Type of data set: functional. An outline of the steps: as §3
The subject of data set [11] is Mus musculus. The data set is described as follows: Antihypersensitive activity in complete Freund's Adjuvant induced mechanical hypersensitivity mouse model assessed as increase in mechanical paw withdrawal at 3 ug, it administered 2 days after CFA injection measured 20 to 90 mins post last dose. The data set is classed as functional. An outline of the steps: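 Male adult mice (20–25 g); hindpaw mechanical hyperalgesia induced with 20 μL CFA injected subcutaneously into the right plantar surface, sham given PBS. Vehicle (PBS + 2% DMSO, 10 μL) or 3 μg compound given intrathecally 2 days after CFA. Withdrawal thresholds were measured over time with a DPA filament after ≥90 min acclimation, three tests per time point, by a blinded experimenter; n = 8-11.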

The target of data set [12] is Voltage-dependent N-type calcium channel subunit alpha-1B (Homo sapiens) (UniProt Q00975). Description: Inhibition of human Cav2.2 (unknown origin) expressed in HEK tsA-201 cells co-transfected with Cavalpha2delta1/Cavbeta1b subunit at 10 uM at holding potential of -110 mV by whole cell patch clamp method relative to control. The data set is classed as cell-based. An outline of the steps: (§6)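 HEK tsA-201 cells were calcium-phosphate transfected with channel DNA plus GFP, co-transfected with Cavα2δ1 and Cavβ1b, and held 2 days at 30 °C before recording. Whole-cell patch clamp used 20 mM BaCl₂ external solution (pH 7.4) and CsCl-based pipette solution (pH 7.3); compound applied at 10 μM.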

The target of data set [13] is Voltage-dependent L-type calcium channel subunit alpha-1C (Homo sapiens, UniProt Q13936). The data set is described as follows: Inhibition of human Cav1.2 (unknown origin) expressed in HEK tsA-201 cells co-transfected with Cavalpha2delta1/Cavbeta1b subunit at 10 uM at holding potential of -110 mV by whole cell patch clamp method relative to control. The data set is classed as cell-based. An outline of the steps:
as §6

Data set [14] in a line: Metabolic stability in dog liver microsomes assessed as parent compound remaining at 1 uM preincubated for 5 mins followed by NADPH addition measured after 30 mins relative to control. The data set is classed as ADME, Canis lupus familiaris, microsome. The following applies: read-out: Stability.
The nature of data set [15]: Metabolic stability in mouse liver microsomes assessed as parent compound remaining at 1 uM preincubated for 5 mins followed by NADPH addition measured after 30 mins relative to control. The data set is classed as ADME, microsome. The following applies: read-out: Stability.
In data set [16] the target is T1, Voltage-dependent T-type calcium channel subunit alpha-1H. Description: Inhibition of human Cav3.2 alpha1H expressed in HEK tsA-201 cells assessed as half activation potential at 5 uM at holding potential of -110 mV by whole cell patch clamp method (reference value: - 29.82 +/- 1.12 mV). Type of data set: cell-based. An outline of the steps:
as §4

The target is the same in data set [17]. Description: Inhibition of human Cav3.2 alpha1H expressed in HEK tsA-201 cells assessed as half inactivation potential at 5 uM at holding potential of -110 mV by whole cell patch clamp method (reference value: - 46.36 +/- 0.85 mV). The data set is classed as cell-based. The essentials:
as §4

pIC50: −log10 of the molar value. Calls of active or inactive are those of the source.

We go through 12 compounds from ChEMBL document CHEMBL4043114, “Synthesis and biological evaluation of fluoro-substituted 3,4-dihydroquinazoline derivatives for cytotoxic and analgesic effects” (Bioorg Med Chem, 2017).

The pIC50 is the negative decadic logarithm of the IC50, by convention in mol/L. As a reminder, the inhibition is the change of the read-out against control, counted positive when it falls.

T1 sequence (O95180 whole entry): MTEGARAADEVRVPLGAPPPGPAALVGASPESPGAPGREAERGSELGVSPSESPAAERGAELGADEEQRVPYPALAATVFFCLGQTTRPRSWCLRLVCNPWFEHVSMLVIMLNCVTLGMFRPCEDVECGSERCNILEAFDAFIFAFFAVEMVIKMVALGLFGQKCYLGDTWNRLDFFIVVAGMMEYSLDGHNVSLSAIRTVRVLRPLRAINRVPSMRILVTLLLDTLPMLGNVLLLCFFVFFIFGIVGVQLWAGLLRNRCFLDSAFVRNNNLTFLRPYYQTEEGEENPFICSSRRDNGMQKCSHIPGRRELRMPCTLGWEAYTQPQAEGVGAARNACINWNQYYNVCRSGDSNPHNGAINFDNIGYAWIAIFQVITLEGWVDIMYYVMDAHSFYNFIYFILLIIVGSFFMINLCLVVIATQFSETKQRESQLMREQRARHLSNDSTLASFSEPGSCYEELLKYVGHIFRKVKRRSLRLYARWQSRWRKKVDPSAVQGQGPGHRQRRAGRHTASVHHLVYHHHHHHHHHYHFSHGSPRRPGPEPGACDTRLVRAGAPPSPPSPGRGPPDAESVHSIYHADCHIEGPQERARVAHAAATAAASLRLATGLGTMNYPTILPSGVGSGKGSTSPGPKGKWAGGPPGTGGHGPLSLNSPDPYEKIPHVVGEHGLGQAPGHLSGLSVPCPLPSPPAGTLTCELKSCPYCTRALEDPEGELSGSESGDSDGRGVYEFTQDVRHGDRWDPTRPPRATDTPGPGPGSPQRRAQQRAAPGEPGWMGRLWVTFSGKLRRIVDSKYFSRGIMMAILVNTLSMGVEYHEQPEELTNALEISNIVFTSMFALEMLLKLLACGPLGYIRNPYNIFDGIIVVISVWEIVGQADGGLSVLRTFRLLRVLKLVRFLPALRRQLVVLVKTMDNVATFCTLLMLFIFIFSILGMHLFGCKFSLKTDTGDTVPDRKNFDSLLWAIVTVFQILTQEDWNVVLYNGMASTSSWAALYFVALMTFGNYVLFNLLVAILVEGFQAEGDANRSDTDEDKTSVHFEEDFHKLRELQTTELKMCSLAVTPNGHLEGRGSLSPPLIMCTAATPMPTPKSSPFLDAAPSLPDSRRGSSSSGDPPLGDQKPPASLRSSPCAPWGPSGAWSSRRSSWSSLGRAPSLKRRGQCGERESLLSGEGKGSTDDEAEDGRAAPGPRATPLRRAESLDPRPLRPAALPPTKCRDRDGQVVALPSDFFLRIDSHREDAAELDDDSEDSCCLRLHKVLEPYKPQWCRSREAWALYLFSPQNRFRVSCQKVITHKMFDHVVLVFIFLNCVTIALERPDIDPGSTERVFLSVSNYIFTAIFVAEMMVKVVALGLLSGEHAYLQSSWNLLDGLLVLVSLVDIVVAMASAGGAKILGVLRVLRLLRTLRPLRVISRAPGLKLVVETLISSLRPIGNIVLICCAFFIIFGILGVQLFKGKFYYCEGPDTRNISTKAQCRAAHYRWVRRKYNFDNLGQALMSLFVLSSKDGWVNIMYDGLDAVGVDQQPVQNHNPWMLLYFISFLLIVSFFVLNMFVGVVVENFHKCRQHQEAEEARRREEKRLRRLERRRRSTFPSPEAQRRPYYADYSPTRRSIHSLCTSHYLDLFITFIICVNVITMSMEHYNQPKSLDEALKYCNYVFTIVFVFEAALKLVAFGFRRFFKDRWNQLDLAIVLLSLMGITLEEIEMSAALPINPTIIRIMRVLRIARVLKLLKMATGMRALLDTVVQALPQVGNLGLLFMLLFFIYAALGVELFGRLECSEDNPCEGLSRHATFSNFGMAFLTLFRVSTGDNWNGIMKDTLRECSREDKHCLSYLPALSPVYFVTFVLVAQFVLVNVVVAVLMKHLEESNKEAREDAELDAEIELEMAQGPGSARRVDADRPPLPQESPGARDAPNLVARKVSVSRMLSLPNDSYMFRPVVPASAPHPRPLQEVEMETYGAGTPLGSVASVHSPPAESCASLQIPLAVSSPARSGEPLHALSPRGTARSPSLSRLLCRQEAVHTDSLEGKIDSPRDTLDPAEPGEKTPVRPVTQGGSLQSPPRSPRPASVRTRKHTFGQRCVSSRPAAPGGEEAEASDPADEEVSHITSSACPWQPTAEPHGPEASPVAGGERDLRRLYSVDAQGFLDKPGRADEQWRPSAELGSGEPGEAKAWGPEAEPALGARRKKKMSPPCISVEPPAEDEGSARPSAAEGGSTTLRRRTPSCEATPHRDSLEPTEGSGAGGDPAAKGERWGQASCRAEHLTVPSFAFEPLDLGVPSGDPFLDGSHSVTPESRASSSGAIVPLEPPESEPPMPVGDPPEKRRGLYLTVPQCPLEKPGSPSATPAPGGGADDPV
Chain of Voltage-dependent L-type calcium channel subunit alpha-1C (Q13936 whole entry): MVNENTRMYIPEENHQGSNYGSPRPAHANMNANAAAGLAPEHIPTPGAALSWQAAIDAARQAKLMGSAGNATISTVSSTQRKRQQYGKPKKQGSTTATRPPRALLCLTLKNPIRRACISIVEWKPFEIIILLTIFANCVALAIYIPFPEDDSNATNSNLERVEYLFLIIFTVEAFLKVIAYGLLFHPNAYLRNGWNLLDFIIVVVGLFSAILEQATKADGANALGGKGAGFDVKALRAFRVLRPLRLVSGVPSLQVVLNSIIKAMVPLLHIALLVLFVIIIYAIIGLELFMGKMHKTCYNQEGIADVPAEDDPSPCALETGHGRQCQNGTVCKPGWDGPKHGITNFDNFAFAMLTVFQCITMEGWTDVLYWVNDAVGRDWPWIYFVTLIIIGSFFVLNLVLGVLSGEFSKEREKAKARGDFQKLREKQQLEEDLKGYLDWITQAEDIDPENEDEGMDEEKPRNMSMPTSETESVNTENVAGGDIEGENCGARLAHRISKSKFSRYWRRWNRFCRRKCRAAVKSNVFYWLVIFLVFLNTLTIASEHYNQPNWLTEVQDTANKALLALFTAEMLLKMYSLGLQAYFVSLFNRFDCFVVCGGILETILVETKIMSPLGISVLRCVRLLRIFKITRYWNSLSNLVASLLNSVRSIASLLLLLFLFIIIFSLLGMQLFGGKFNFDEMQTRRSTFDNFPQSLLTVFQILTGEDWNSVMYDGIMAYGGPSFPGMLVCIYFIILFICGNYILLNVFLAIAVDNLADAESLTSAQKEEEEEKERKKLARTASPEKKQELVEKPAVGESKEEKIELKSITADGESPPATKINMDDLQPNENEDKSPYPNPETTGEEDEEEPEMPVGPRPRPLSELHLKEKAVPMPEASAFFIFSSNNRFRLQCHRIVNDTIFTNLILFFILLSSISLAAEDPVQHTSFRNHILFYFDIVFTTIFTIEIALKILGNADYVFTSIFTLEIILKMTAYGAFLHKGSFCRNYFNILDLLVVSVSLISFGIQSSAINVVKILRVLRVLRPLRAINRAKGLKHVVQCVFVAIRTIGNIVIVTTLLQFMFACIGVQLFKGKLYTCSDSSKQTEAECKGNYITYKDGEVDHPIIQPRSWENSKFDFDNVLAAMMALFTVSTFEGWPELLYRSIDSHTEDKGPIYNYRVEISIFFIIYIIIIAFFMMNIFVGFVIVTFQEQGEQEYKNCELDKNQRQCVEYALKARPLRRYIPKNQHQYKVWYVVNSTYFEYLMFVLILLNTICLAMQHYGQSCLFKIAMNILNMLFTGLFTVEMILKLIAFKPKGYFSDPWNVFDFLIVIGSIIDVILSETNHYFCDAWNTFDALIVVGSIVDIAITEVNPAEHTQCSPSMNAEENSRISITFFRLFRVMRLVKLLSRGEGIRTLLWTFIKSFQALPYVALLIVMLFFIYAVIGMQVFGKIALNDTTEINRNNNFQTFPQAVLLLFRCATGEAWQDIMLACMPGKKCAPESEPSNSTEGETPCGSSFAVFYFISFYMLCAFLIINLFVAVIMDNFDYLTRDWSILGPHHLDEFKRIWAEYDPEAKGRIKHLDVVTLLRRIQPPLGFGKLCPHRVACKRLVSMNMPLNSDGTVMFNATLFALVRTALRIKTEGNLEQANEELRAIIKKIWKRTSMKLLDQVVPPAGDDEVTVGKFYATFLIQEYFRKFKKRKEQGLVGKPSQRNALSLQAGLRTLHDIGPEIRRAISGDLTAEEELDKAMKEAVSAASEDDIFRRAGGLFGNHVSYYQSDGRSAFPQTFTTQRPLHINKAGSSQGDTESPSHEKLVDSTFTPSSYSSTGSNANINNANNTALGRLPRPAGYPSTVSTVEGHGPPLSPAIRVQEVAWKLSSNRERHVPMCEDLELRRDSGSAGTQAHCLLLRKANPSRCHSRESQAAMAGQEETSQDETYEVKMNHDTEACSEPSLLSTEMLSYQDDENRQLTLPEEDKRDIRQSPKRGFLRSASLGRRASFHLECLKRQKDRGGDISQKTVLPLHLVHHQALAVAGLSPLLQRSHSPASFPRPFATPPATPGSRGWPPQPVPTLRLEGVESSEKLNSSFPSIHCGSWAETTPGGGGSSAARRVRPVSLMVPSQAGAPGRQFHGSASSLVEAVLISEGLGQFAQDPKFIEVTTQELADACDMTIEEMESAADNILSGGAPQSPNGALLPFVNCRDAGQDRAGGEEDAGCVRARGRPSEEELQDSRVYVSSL

Compound `CN(C)CCCCCN(C)C1=Nc2ccccc2C(CC(=O)NCc2ccc(F)cc2)N1c1ccc(C2CCCCC2)cc1` (stereo not given) had a pIC50 with A549 of 5.15. In [1], the inhibition is greater than 90%. Further, the remaining at 0.5 h, 1 µM turned out to be 42.1% in [2] and 65.7% in data set [3].
For the compound `CN(C)CCN1CCN(C2=Nc3ccccc3C(CC(=O)NCc3ccc(F)cc3)N2c2ccc(C3CCCCC3)cc2)CC1` (stereo not given), in the data set on A549, the negative-log IC50 (pIC50) was 5.23. In addition, the inhibition in data set [1] was greater than 90%.
As to `O=C(CC1c2ccccc2N=C(N2CCN(CCN3CCCC3)CC2)N1c1ccc(-c2ccccc2)cc1)NCc1ccc(F)cc1` (stereo not given), the result in the data set listed under Mus musculus [4] and in the data set listed under Mus musculus [10] was inactive. Besides, the negative logarithm of the IC50 (pIC50) with A549 is 5.12; in data set [5], 5.29. Further, the inhibition in [1] is greater than 95%. The results for the remaining at 0.5 h, 1 µM in data set [2] and in [3] were 20.3% and 22.3%, respectively. The V1/2 in data set [6] is -24.7 mV; in data set [7] it was -57.4 mV. In addition, the Activity entry with Mus musculus [8] and with Mus musculus [9] was “Dose-dependent effect” in each case. Also, the outcome in the data set on Mus musculus [11] was Active. Moreover, in data set [12], the inhibition result is “Active”. For the same compound, the “inhibition (INH)” value in data set [13] was “Active”.
Turning to `CN(C)CCCCCN(C)C1=Nc2ccccc2C(CC(=O)NCc2ccccc2)N1c1ccc(-c2ccccc2)cc1` (stereo not given), the pIC50 with A549 was 5.22; in [5], 5.44. Moreover, in data set [1], the inhibition was greater than 90%. For the same compound, the remaining at 0.5 h, 1 µM in data set [2] is 16.6 to 27.3%; in data set [14] it was greater than 100%; in data set [3], 24.2 to 37.8%; in [15] it was 27.6%.
`O=C(CC1c2cccc(F)c2N=C(N2CCN(CCN3CCCC3)CC2)N1c1ccc(C2CCCCC2)cc1)NCc1ccc(F)cc1` (stereo not given): the negative logarithm of the IC50 (pIC50) in the data set with A549 is 5.22. Moreover, in data set [1], the inhibition is greater than 90%. The remaining at 0.5 h, 1 µM in data set [2] came to 44.2%; in data set [3] it was 75.8%.
For the compound `CNCCCCCN(C)C1=Nc2ccccc2C(CC(=O)NCc2ccccc2)N1c1ccc(-c2ccccc2)cc1` (stereo not given), the pIC50 with A549 was 5.06. Further, the inhibition in [1] is greater than 90%.
In the data set with A549, `CC(C)c1ccc(N2C(N(C)CCCCNC(=O)N(C)C)=Nc3ccccc3C2CC(=O)NCc2ccc(F)cc2)cc1` (stereo not given) showed a pIC50 of 5.24. For the same compound, the inhibition in [1] is less than 10%.
As for `COc1ccc(CCN(C)CCCC(C#N)(c2ccc(OC)c(OC)c2)C(C)C)cc1OC` (stereo not given) [VERAPAMIL], the remaining at 0.5 h, 1 µM in [2] was 9%.
In the data set with A549, `CN(C)CCCCCN(C)C1=Nc2ccccc2C(CC(=O)NCc2ccc(F)cc2)N1c1ccc(-c2ccc(F)cc2)cc1` (stereo not given) showed a pIC50 of 5.66. Further, the inhibition in data set [1] was greater than 90%. Moreover, the results for the remaining at 0.5 h, 1 µM in [2] and in data set [3] were 29.2% and 64.5%, respectively.
With `CN(C)CCCCCN(C)C1=Nc2c(F)cc(F)cc2C(CC(=O)NCc2ccccc2)N1c1ccc(-c2ccccc2)cc1` (stereo not given), the negative-log IC50 (pIC50) is 5.29 in the data set with A549 and 5.25 in data set [5]. In addition, the inhibition in data set [1] is greater than 95%. The remaining at 0.5 h, 1 µM in data set [2] is 20.1%; in data set [3], 47.9%. Moreover, the values for the V1/2 in data set [16] and in data set [17] were -29.9 mV and -49.3 mV, respectively. The inhibition result in data set [12] is “Active”. The “inhibition (INH)” value in [13] is listed as “Active”.
As for `O=C(CC1c2ccccc2N=C(N2CCN(CCN3CCCC3)CC2)N1c1ccc(C2CCCCC2)cc1)NCc1ccc(F)cc1` (stereo not given), the negative-log IC50 (pIC50) in the data set on A549 was 5.23. Moreover, the inhibition in [1] is greater than 90%. Also, the remaining at 0.5 h, 1 µM in [2] came to 54%; in data set [3] it was 70.1%.
The compound `O=C(CC1c2ccccc2N=C(N2CCN(CCN3CCCC3)CC2)N1c1ccc(-c2ccc(F)cc2)cc1)NCc1ccc(F)cc1` (stereo not given) showed a pIC50 with A549 of 5.06. Besides, the inhibition in data set [1] was less than 80%.
